# From ChEMBL document CHEMBL1124042, “Synthesis and potential antipsychotic activity of 1H-imidazo[1,2-c]pyrazolo[3,4-e]pyrimidines” (J Med Chem, 1988)
# pIC50: −log10 of the molar value.
# Assays:
# Rattus norvegicus [1] = test: Inhibition of shelf-jump avoidance in rats after peroral administration.; format: functional
# Summary of the method: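 One-way shelf-jump conditioned avoidance responding in rats. ED50 determined from at least three doses (N = 9).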
# Mus musculus [2] = test: Inhibition of locomotor activity in mouse after intraperitoneal administration; format: functional
# Mus musculus [3] = test: Inhibition of induction of ataxia in mouse after intraperitoneal administration; format: functional; details: ip
# Rattus norvegicus [4] = test: Inhibition of Sidman avoidance in rats after peroral administration; format: functional; details: po
# Summary of the method: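 Continuous (Sidman) avoidance responding in rats with oral dosing. At least three doses per drug, four animals per dose. ED50 reported ± SEM.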
# Adenosine receptor A1 = biological target: T1, Adenosine receptor A1 (Rattus norvegicus, UniProt P25099); test: Displacement of [3H]-CHA (N6-Cyclohexyl adenosine) from adenosine A1 receptor in rat brain; format: tissue-based
# T1 sequence (P25099 whole entry): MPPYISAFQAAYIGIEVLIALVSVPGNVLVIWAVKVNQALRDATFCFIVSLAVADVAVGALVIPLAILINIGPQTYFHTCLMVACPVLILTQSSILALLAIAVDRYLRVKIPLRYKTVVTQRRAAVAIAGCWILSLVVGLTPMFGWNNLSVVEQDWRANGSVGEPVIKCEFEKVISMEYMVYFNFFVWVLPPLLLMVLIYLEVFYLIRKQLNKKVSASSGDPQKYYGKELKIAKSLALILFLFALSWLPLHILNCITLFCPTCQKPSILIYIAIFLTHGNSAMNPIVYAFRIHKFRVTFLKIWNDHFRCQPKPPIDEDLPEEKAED
# Summary of the method: (§1)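 Rat brain radioligand displacement binding. IC50 values (μM) were derived by nonlinear regression from four or five concentrations of compound.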
# [5] = biological target: Beta-1 adrenergic receptor (Rattus norvegicus, UniProt P18090); test: Displacement of [3H]DHA (Dihydroalprenolol) from beta-1 adrenergic receptor in rat brain; format: tissue-based; summary of the method: as §1
# [6] = biological target: Beta-2 adrenergic receptor (Rattus norvegicus, UniProt P10608); test: Displacement of [3H]DHA (Dihydroalprenolol) from beta-2 adrenergic receptor in rat brain; format: tissue-based; summary of the method: as §1
# Monkey = test: Inhibition of Sidman avoidance in squirrel monkeys after the compound administered perorally; format: functional; details: in Saimiri, po
# Summary of the method: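 Oral dosing in squirrel monkeys trained on continuous (Sidman) avoidance responding. ED50 reported ± SEM.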
# [7] = biological target: Serotonin 1 (5-HT1) receptor (Rattus norvegicus, UniProt P28564+P30940+P19327+P28565); test: Displacement of [3H]-5-HT from serotonin-1 neurotransmitter receptor in rat brain; format: tissue-based; summary of the method: as §1
# [8] = Displacement of [3H]CHA (N6-Cyclohexyl adenosine) from rat brain adenosine A1 receptor
# [9] = Rattus norvegicus, po, read-out: ED50
# [10] = Mus musculus, ip, read-out: ED50
# Chain of Beta-2 adrenergic receptor (P10608 whole entry): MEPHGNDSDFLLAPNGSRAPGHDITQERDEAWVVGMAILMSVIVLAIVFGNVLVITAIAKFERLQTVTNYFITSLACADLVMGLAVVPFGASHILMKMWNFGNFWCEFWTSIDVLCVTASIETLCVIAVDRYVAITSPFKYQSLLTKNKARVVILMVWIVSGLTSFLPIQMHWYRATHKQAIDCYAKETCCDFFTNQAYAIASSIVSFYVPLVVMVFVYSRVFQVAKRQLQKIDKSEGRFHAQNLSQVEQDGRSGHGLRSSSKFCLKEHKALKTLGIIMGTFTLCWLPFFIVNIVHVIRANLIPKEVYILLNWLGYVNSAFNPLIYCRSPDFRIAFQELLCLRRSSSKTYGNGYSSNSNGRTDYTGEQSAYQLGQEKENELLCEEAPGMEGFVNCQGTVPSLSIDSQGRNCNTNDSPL
# Chain of Beta-1 adrenergic receptor (P18090 whole entry): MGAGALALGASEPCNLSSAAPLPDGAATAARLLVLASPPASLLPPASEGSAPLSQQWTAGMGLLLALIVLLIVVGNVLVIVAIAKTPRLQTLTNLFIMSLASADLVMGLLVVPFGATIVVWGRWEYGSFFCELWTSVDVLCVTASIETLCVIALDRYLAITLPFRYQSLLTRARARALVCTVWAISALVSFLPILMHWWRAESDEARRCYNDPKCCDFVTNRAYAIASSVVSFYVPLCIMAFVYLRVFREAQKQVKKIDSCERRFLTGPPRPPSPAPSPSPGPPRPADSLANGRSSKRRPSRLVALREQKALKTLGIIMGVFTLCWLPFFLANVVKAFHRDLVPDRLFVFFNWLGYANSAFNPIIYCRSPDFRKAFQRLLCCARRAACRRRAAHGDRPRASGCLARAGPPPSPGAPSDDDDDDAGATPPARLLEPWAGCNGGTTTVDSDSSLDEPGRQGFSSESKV
SMILES,ED50 (Rattus norvegicus [1]; [9]) [mg/kg],ED50 (Mus musculus [2]; [10]) [mg/kg],ED50 (Mus musculus [3]) [mg/kg],also measured
CCOC(=O)CC1=Nc2c(C)nn(C)c2C2=NC(C)CN12 (configuration not stated),> 100,> 100,> 100,
CCC1=Nc2c(C)nn(C)c2C2=NCC(C)N12 (configuration not stated),,28.3,> 100,
CCn1nc(C)c2c1C1=NCCN1C(C)=N2,,22.7,> 100,ED50 (Rattus norvegicus [4]): 15.3 mg/kg
Cc1nc2c3c(nc(C)n2c1C)c(C)nn3C,10,39.7,> 100,
CC1=Nc2c(C)nn(C)c2C2=NC(C)CN12 (configuration not stated),,32.1,> 100,
CCC1=Nc2c(C)nn(C)c2C2=NC(CC)CN12 (configuration not stated),32,21.7,> 100,
CCc1nc2c(C)nn(C)c2c2nc(C)cn12,,36.8,> 100,ED50 (Rattus norvegicus [4]): 11.4 mg/kg
CCc1nc2c(C)nn(C)c2c2ncc(C)n12,11,35.5,> 100,
Cc1nn(C)c2c1N=CN1CCN=C21,,39.3,> 100,
CCC1=Nc2c(C)nn(C)c2C2=NC(C)CN12 (configuration not stated),,21.6,> 100,ED50 (Rattus norvegicus [4]): 15.7 mg/kg
CC[C@@H]1CN2C(C)=Nc3c(C)nn(C)c3C2=N1,12,61.1,> 100,
CCC1=Nc2c(C)nn(C)c2C2=NCCN12,17,22.8,> 100,ED50 (Rattus norvegicus [4]): 24.4 mg/kg
CC1=Nc2c(C)nn(C)c2C2=N[C@@H](C(C)C)CN12,,57.3,> 100,
CCn1nc(C)c2c1C1=NCC(c3ccccc3)N1C(C)=N2 (configuration not stated),> 100,75.5,> 100,
Cc1nn(C)c2c1N=C(c1ccccc1)N1CC(C)N=C21 (configuration not stated),65,62.5,> 100,
Cc1nn(C)c2c1N=C(Cc1ccccc1)N1CC(C)N=C21 (configuration not stated),62,21.9,> 100,
CCCn1nc(C)c2c1C1=NC(C)CN1C(C)=N2 (configuration not stated),,37.7,> 100,

SMILES,ED50 (Rattus norvegicus [1]; [9]) [mg/kg],ED50 (Mus musculus [2]; [10]) [mg/kg],ED50 (Mus musculus [3]) [mg/kg],also measured
Cc1nn(C)c2c1N=CN1CC(C)N=C21 (configuration not stated),,49.2,> 100,
CCC1=Nc2c(C)nn(CC)c2C2=NC(C)CN12 (configuration not stated),,27.2,> 100,ED50 (Rattus norvegicus [4]): 15.8 mg/kg
Cc1cn2c(CC(=O)O)nc3c(C)nn(C)c3c2n1,> 100,> 100,> 100,
CCn1nc(C)c2c1C1=NC(C)CN1C(C)=N2 (configuration not stated),,25.7,> 100,ED50 (Rattus norvegicus [4]): 14.8 mg/kg
Cc1nn(C)c2c1N=C(C1CC1)N1CC(C)N=C21 (configuration not stated),12,46.1,> 100,
CCc1nc2c(C)nn(C)c2c2nc(C)c(Cl)n12,100,> 100,> 100,
CCc1nc2c(C)nn(C)c2c2nccn12,15,34.2,> 100,
Cc1nn(C)c2c1N=C(C(C)C)N1CC(C)N=C21 (configuration not stated),41,> 100,> 100,
Cc1cn2c(C)nc3c(C)nn(C)c3c2n1,< 32,73,> 100,
CCc1cn2c(CC)nc3c(C)nn(C)c3c2n1,16,20.6,> 30,
CC1=Nc2c(C)nn(C)c2C2=NC(C)(C)CN12,,22.7,> 100,ED50 (Rattus norvegicus [4]): 53.7 mg/kg
Cc1nn(C)c2c1nc(C)n1cc(Cc3ccccc3)nc21,86,83.3,> 100,
CC[C@H]1CN2C(C)=Nc3c(C)nn(C)c3C2=N1,38,42.8,> 100,
CC1=Nc2c(C)nn(C)c2C2=NC(C)C(C)N12 (stereo in doubt; cis),,,,ED50 (Rattus norvegicus [1]): 26 mg/kg; ED50 (Mus musculus [2]): 37.8 mg/kg
CC1=Nc2c(C)nn(C)c2C2=NC(C)C(C)N12 (stereo in doubt; trans),,69.1,> 100,
O=C(CCCN1CCC(O)(c2ccc(Cl)cc2)CC1)c1ccc(F)cc1 [HALOPERIDOL],0.3,0.27,> 3,ED50 (Rattus norvegicus [4]): 0.8 mg/kg
CSc1ccc2c(c1)N(CCC1CCCCN1C)c1ccccc1S2 (configuration not stated) [THIORIDAZINE],5.8,4.4,> 10,pIC50 (Adenosine receptor A1): < 5.00; pIC50 [5]: < 5.00; pIC50 [6]: < 5.00; ED50 (Monkey): 3.9 mg/kg; IC50 [7]: 8.7 µM; pIC50 [8]: < 5.00
